In ChEMBL document CHEMBL2062417, “Biotinylated quercetin as an intrinsic photoaffinity proteomics probe for the identification of quercetin target proteins” (Bioorg Med Chem, 2011):
Active and inactive are the calls of the source. The rule behind the calls is not given here.

Columns and labels:
Jurkat [1] = experiment: Inhibition of heat shock-induced HSP70 expression in human Jurkat cells at 145 uM treated 2 hrs before beat shock challenge measured after 8 hrs by Western blotting; format: functional, cell-based
In short: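 Jurkat cells (low basal HSP70) got 145 μM compound or DMSO vehicle for 2 h, then a 30 min 43 °C heat shock and 8 h recovery at 37 °C. HSP70 and actin were read by Western blot. Controls were unheated cells and heated cells with no additive.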

[2] = molecular target: Casein kinase II subunit alpha (Homo sapiens) (UniProt P68400); experiment: Binding affinity to CK2alpha at 150 uM followed by UV irradiation for 30 mins with Wood's glass filtered medium pressure mercury arc light by SDS-PAGE based pull down assay
Casein kinase II subunit alpha (Homo sapiens), sequence (P68400 whole entry, looked up): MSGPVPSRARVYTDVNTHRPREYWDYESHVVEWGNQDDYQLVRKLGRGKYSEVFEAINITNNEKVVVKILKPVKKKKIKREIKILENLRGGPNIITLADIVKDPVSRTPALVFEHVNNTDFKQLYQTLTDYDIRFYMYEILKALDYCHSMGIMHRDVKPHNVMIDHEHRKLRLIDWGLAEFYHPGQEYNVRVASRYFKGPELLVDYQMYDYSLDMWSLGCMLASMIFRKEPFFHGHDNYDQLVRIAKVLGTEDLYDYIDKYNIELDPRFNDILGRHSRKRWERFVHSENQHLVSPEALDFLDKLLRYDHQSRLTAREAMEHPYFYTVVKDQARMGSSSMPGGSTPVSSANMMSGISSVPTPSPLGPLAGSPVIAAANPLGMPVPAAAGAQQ
In short: (§1)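 CK2 (17.5–70 nM) was mixed with 150 μM BioQ in 400 μL 10 mM PBS pH 7.2 with protease inhibitors, with or without 10 mM MgCl2 and 2 μM ATP. Samples were irradiated 30 min on ice (320–400 nm, peak 365 nm) or left unirradiated. Capture was on streptavidin agarose for 1 h, with washes in lysis buffer or 2% SDS Tris buffer, then boiling, SDS-PAGE and silver staining.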

Homo sapiens = species on record: Homo sapiens; experiment: Binding affinity to CK2 at 150 uM followed by UV irradiation for 30 mins with Wood's glass filtered medium pressure mercury arc light by silver staining based pull down assay; in short: as §1
Jurkat [3] = experiment: Binding affinity to quercetin binding protein in human Jurkat cells at 150 uM after 30 mins followed by denaturing wash by SDS-PAGE based pull down assay in presence of heat shock; format: cell-based
[4] = molecular target: Heat shock protein HSP 90-alpha (Homo sapiens) (UniProt P07900); experiment: Binding affinity to HSP90AA1 in human Jurkat cells at 150 uM followed by UV irradiation for 30 mins with Wood's glass filtered medium pressure mercury arc light after cell lysis measured after denaturing wash by SDS-PAGE based pull down assay
In short: (§2)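 Jurkat cells were grown in RPMI with 10% FBS (about 15×10^6 cells) and treated 2 h with 150 μM BioQ in 3% aqueous DMSO. They were heat-shocked at 43 °C for 30 min, recovered 1 h at 37 °C, and UV-irradiated (320–400 nm, peak 365 nm, 30 min, 4 °C) before or after sonication lysis. Streptavidin-agarose capture ran 1 h. Beads were washed ≥3× with lysis buffer or 2% SDS Tris pH 7.4, boiled, run on 12% SDS-PAGE and silver-stained.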

[5] = molecular target: ATP synthase F(1) complex subunit beta, mitochondrial (Homo sapiens) (UniProt P06576); experiment: Binding affinity to ATP5B in human Jurkat cells at 150 uM followed by UV irradiation for 30 mins with Wood's glass filtered medium pressure mercury arc light after cell lysis measured after denaturing wash by SDS-PAGE based pull down assay; in short: as §2
ATP synthase F(1) complex subunit beta, mitochondrial (Homo sapiens), sequence (P06576 whole entry, one chain of several): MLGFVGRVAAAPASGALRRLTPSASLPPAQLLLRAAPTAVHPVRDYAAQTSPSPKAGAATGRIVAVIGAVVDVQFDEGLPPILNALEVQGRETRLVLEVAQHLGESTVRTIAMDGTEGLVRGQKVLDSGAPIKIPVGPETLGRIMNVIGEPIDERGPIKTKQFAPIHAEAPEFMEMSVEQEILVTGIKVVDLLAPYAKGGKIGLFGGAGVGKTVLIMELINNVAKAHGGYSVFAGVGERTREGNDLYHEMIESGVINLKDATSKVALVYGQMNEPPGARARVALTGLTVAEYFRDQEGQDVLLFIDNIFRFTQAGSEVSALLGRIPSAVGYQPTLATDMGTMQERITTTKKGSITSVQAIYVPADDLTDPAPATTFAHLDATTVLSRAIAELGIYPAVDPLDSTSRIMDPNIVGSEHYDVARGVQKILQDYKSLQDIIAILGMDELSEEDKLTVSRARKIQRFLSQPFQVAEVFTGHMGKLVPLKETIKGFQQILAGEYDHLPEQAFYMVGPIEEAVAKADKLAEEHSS

[6] = molecular target: Eukaryotic translation initiation factor 3 subunit F (Homo sapiens) (UniProt O00303); experiment: Binding affinity to EIF3F in human Jurkat cells at 150 uM followed by UV irradiation for 30 mins with Wood's glass filtered medium pressure mercury arc light after cell lysis measured after denaturing wash by SDS-PAGE based pull down assay; in short: as §2
Eukaryotic translation initiation factor 3 subunit F (Homo sapiens), sequence (O00303 whole entry): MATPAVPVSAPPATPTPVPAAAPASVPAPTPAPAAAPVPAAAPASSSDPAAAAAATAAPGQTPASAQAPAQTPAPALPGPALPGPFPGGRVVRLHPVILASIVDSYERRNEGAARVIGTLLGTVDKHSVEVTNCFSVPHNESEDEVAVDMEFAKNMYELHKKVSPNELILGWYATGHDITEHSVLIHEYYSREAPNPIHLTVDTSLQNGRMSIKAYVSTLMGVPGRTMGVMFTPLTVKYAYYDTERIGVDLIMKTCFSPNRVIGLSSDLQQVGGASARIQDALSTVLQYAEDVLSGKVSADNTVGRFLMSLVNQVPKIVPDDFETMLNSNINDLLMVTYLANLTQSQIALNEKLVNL

[7] = molecular target: Actin, cytoplasmic 1 (Homo sapiens) (UniProt P60709); experiment: Binding affinity to ACTB in human Jurkat cells at 150 uM followed by UV irradiation for 30 mins with Wood's glass filtered medium pressure mercury arc light after cell lysis measured after denaturing wash by SDS-PAGE based pull down assay; in short: as §2
[8] = molecular target: T1, Splicing factor 3B subunit 3 (Homo sapiens) (UniProt Q15393); experiment: Binding affinity to SF3B3 in human Jurkat cells at 150 uM followed by UV irradiation for 30 mins with Wood's glass filtered medium pressure mercury arc light prior to cell lysis measured after denaturing wash by SDS-PAGE based pull down assay; in short: as §2
T1 sequence (whole entry): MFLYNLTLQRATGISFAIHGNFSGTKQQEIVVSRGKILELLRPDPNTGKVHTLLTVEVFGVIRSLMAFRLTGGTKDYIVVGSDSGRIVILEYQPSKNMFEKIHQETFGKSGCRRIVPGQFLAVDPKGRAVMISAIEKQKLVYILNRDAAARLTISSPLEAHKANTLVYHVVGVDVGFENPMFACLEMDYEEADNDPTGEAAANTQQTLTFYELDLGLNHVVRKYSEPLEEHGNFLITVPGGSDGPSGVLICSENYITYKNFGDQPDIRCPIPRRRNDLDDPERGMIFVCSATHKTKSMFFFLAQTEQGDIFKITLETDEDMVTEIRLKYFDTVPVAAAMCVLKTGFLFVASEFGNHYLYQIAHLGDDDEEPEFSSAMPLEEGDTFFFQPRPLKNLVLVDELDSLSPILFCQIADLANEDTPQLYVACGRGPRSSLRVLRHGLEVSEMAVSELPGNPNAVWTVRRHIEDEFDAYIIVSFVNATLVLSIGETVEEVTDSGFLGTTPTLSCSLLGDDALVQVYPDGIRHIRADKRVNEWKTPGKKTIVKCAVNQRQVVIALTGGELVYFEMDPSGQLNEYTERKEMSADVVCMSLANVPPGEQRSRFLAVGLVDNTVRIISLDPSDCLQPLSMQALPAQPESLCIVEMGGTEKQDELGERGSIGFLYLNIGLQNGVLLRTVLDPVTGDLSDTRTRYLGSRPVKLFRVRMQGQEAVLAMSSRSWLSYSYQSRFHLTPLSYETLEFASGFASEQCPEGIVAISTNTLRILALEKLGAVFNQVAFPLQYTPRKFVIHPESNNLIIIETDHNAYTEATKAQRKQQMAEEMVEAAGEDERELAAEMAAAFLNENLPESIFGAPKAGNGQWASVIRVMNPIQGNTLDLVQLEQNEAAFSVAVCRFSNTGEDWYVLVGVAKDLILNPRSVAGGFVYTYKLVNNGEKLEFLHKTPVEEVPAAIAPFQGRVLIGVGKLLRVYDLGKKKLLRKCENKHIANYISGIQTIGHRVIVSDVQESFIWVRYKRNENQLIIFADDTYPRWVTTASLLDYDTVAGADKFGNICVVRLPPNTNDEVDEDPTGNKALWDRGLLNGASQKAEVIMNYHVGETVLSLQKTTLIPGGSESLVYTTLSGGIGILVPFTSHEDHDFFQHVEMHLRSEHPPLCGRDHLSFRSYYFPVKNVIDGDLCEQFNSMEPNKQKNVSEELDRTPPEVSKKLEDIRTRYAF

[9] = molecular target: ATP synthase F(1) complex subunit beta, mitochondrial (Homo sapiens) (UniProt P06576); experiment: Binding affinity to ATP5B in human Jurkat cells at 150 uM followed by UV irradiation for 30 mins with Wood's glass filtered medium pressure mercury arc light prior to cell lysis measured after denaturing wash by SDS-PAGE based pull down assay; in short: as §2
[10] = molecular target: Eukaryotic translation initiation factor 3 subunit F (Homo sapiens) (UniProt O00303); experiment: Binding affinity to EIF3F in human Jurkat cells at 150 uM followed by UV irradiation for 30 mins with Wood's glass filtered medium pressure mercury arc light prior to cell lysis measured after denaturing wash by SDS-PAGE based pull down assay; in short: as §2
[11] = molecular target: Actin, cytoplasmic 1 (Homo sapiens) (UniProt P60709); experiment: Binding affinity to ACTB in human Jurkat cells at 150 uM followed by UV irradiation for 30 mins with Wood's glass filtered medium pressure mercury arc light prior to cell lysis measured after denaturing wash by LC-MS/MS based pull down assay
In short: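 Silver-stained bands from cells irradiated before lysis were excised, destained, reduced with 10 mM DTT, alkylated with 50 mM iodoacetamide and digested with trypsin overnight. Peptides were extracted in 1% TFA/50% acetonitrile. Nano-C18 LC used a 2–50% acetonitrile gradient with 0.1% formic acid over 50 min at 260 nL/min, followed by MS/MS identification.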

Activity [2]: Active
Activity (Homo sapiens): inactive
Activity [4]: Active
Activity [5]: Active
Activity [6]: Active
Activity [7]: Active
Activity [8]: Active
Activity [9]: Active
Activity [10]: Active
Activity [11]: Active
SMILES: O=C(CCCC[C@@H]1SC[C@@H]2NC(=O)N[C@@H]21)NCCOCCOCCNC(=O)COc1cc(O)c2c(=O)c(O)c(-c3ccc(O)c(O)c3)oc2c1
inhibition (Jurkat [1]): Active
Activity (Jurkat [3]): Active
